Activity calls are given as the source filed them. The rule behind the calls is not given here.
Legend:
[1] = system: T98G; assay: Growth inhibition in apoptosis-resistant human T98G after 3 days by MTT assay; type: functional; details: 72 h
Outline: (§1)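 Cells grown in RPMI with 10% heat-inactivated FCS, 4 mM glutamine, gentamicin and penicillin–streptomycin. Drug exposure 3 days, growth read by MTT colorimetric assay. Nine concentrations from 0.01 to 100 μM in semilog steps, six replicates each; IC50 derived per cell line.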

[2] = Chemical stability of the compound in MEM cell culture medium after 7 days by HPLC analysis; type: physicochemical; details: read-out: Stability
Outline: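 Compound incubated in MEM culture medium at 37 °C for 7 days, then analysed by HPLC on RX-C8 (5 μm) column with MeOH–water 90:10 (0.1% TFA), diode-array detection. Expressed as % of incubated compound recovered.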

[3] = system: Hs 683; assay: Growth inhibition in apoptosis-sensitive human Hs683 after 3 days by MTT assay; type: functional; details: Hs 683, 72 h; outline: as §1
[4] = system: PC-3; assay: Growth inhibition in apoptosis-sensitive human PC3 after 3 days by MTT assay; type: functional; details: PC-3, 72 h; outline: as §1
[5] = system: U-373MG ATCC; assay: Activation of caspase-like activity of 20S proteasome in human U373 cells at 30 uM after 2 days by bioluminescence assay; type: cell-based
Outline: (§2)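 Caspase-like site, substrate Z-nLPnLD-Glo. U373 cells were plated at 5000 cells/mL for 48 h, then treated two days. Cells were PBS-washed and permeabilised with 0.025% digitonin before Proteasome-Glo reagent was added. Luminescence was read after 10 min in the dark. Triplicates, normalised to a parallel MTT viability assay under identical conditions.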

[6] = Growth inhibition in apoptosis-resistant human U373 after 3 days by MTT assay; type: functional, U-373MG ATCC; details: U373 MG, 72 h; outline: as §1
[7] = system: B16-F10; assay: Growth inhibition in mouse B16F10 after 3 days by MTT assay; type: functional; details: B16-F10, 72 h; outline: as §1
[8] = system: A549; assay: Growth inhibition in apoptosis-resistant human A549 after 3 days by MTT assay; type: functional; details: A549, 72 h; outline: as §1
[9] = system: SK-MEL-28; assay: Growth inhibition in apoptosis-resistant human SK-MEL-28 after 3 days by MTT assay; type: functional; details: SK-MEL-28, 72 h; outline: as §1
[10] = target: T1, Peroxisome proliferator-activated receptor gamma (Homo sapiens) (UniProt P37231); assay: Inhibition of PPARgamma activity in human U373 cells at 30 uM after 6 hrs by spectrophotometric analysis relative to control; type: cell-based; details: U-373MG ATCC
T1 sequence (whole entry): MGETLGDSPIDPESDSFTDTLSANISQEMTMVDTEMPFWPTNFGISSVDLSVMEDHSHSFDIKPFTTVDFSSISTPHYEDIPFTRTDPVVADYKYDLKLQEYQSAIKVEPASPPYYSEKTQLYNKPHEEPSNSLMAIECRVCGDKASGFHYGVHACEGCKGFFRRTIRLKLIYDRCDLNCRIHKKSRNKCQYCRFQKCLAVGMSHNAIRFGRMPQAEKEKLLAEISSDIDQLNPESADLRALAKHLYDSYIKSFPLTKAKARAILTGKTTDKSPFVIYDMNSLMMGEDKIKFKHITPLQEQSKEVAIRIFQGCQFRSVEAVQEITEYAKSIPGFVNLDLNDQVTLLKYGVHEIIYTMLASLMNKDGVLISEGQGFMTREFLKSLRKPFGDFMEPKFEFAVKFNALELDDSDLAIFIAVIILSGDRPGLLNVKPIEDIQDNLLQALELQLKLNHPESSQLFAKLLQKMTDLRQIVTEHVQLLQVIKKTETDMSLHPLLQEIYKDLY
Outline: (§3)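 Human U373 glioblastoma cells exposed to compound for 6 h, then detached with trypsin. Nuclear extracts prepared by hypotonic lysis with Nonidet P-40 and extraction buffer with protease inhibitor, clarified at 14 000 g, 4 °C. Extracts bound overnight at 4 °C in a PPAR-γ transcription factor ELISA kit, with primary antibody then HRP anti-rabbit. Absorbance read at 450 nm; triplicates, mean ± SD versus control.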

[11] = system: U-373MG ATCC; assay: Inhibition of trypsin-like activity of 20S proteasome in human U373 cells at 30 uM after 2 days by bioluminescence assay; type: cell-based
Outline: (§4)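 U373 GBM cells seeded at 5000 cells/mL and grown 48 h, then treated for two days. Cells washed in PBS and permeabilised with 0.025% digitonin. Proteasome-Glo reagent added with Suc-LLVY-Glo (chymotrypsin-like), Z-LRR-Glo (trypsin-like) or Z-nLPnLD-Glo (caspase-like) substrate. Luminescence read after 10 min in the dark and normalised to a parallel MTT viability assay; triplicates. MG-132 at 0.5 μM used as reference.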

[12] = system: MCF7; assay: Growth inhibition in apoptosis-sensitive human MCF7 after 3 days by MTT assay; type: functional; details: MCF7, 72 h; outline: as §1
[13] = system: U-373MG ATCC; assay: Activation of chymotrypsin-like activity of 20S proteasome in human U373 cells at 30 uM after 2 days by bioluminescence assay; type: cell-based
Outline: (§5)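 Chymotrypsin-like site, substrate Suc-LLVY-Glo. U373 cells were seeded at 5000 cells/mL for 48 h and exposed two days. After a PBS wash and 0.025% digitonin permeabilisation, Proteasome-Glo reagent was added. Bioluminescence was read after 10 min dark incubation. Triplicates, normalised by a concurrent MTT viability assay run in identical conditions.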

[14] = system: U-373MG ATCC; assay: Activation of caspase-like activity of 20S proteasome in human U373 cells at 70 uM after 2 days by bioluminescence assay; type: cell-based; outline: as §2
[15] = system: U-373MG ATCC; assay: Inhibition of trypsin-like activity of 20S proteasome in human U373 cells at 70 uM after 2 days by bioluminescence assay; type: cell-based; outline: as §4
[16] = system: U-373MG ATCC; assay: Activation of chymotrypsin-like activity of 20S proteasome in human U373 cells at 70 uM after 2 days by bioluminescence assay; type: cell-based; outline: as §5
[17] = target: T1, Peroxisome proliferator-activated receptor gamma (Homo sapiens); assay: Inhibition of PPARgamma activity in human U373 cells at 70 uM after 6 hrs by spectrophotometric analysis relative to control; type: cell-based; details: U-373MG ATCC; outline: as §3
[18] = system: U-373MG ATCC; assay: Inhibition of trypsin-like activity of 20S proteasome in human U373 cells at 60 uM after 2 days by bioluminescence assay; type: cell-based; outline: as §4
[19] = system: U-373MG ATCC; assay: Activation of chymotrypsin-like activity of human proteasome in U373 at 60 uM after 2 days by bioluminescence assay; type: cell-based; outline: as §5
[20] = system: U-373MG ATCC; assay: Activation of caspase-like activity of 20S proteasome in human U373 cells at 60 uM after 2 days by bioluminescence assay; type: cell-based; outline: as §2
[21] = target: T1, Peroxisome proliferator-activated receptor gamma (Homo sapiens); assay: Inhibition of PPARgamma activity in human U373 cells at 60 uM after 6 hrs by spectrophotometric analysis relative to control; type: cell-based; details: U-373MG ATCC; outline: as §3
[22] = target: T1, Peroxisome proliferator-activated receptor gamma (Homo sapiens); assay: Inhibition of PPARgamma activity in human U373 cells at 25 uM after 6 hrs by spectrophotometric analysis relative to control; type: cell-based; details: U-373MG ATCC; outline: as §3
[23] = system: U-373MG ATCC; assay: Activation of chymotrypsin-like activity of 20S proteasome in human U373 cells at 25 uM after 2 days by bioluminescence assay; type: cell-based; outline: as §5
[24] = system: U-373MG ATCC; assay: Inhibition of trypsin-like activity of 20S proteasome in human U373 cells at 25 uM after 2 days by bioluminescence assay; type: cell-based; outline: as §4
[25] = system: U-373MG ATCC; assay: Activation of caspase-like activity of 20S proteasome in human U373 cells at 25 uM after 2 days by bioluminescence assay; type: cell-based; outline: as §2
[26] = target: T1, Peroxisome proliferator-activated receptor gamma (Homo sapiens); assay: Inhibition of PPARgamma activity in human U373 cells at 80 uM after 6 hrs by spectrophotometric analysis relative to control; type: cell-based; details: U-373MG ATCC; outline: as §3
[27] = system: U-373MG ATCC; assay: Activation of chymotrypsin-like activity of 20S proteasome in human U373 cells at 80 uM after 2 days by bioluminescence assay; type: cell-based; outline: as §5
[28] = system: U-373MG ATCC; assay: Inhibition of trypsin-like activity of 20S proteasome in human U373 cells at 80 uM after 2 days by bioluminescence assay; type: cell-based; outline: as §4
[29] = system: U-373MG ATCC; assay: Activation of caspase-like activity of 20S proteasome in human U373 cells at 80 uM after 2 days by bioluminescence assay; type: cell-based; outline: as §2

Compound: COC(=O)[C@@]1(C)CC[C@]2(C)CC[C@]3(C)C(=CC(=O)[C@@H]4[C@@]5(C)C=C(I)C(=O)C(C)(C)[C@@H]5CC[C@]43C)[C@@H]2C1
- GI50 [1]: 6 µM
- remaining at 168 h [2]: 89%
- GI50 [3]: 48 µM
- GI50 [4]: 36 µM
- Activity [5]: Active
- GI50 [6]: 42 µM
- GI50 [7]: 23 µM
- GI50 [8]: 42 µM
- GI50 [9]: 32 µM
- inhibition [10]: Active
- inhibition [11]: Active
- GI50 [12]: 28 µM
- Activity [13]: Active

Compound: COc1ccc2[nH]cc(CCNC(=O)[C@@]3(C)CC[C@]4(C)CC[C@]5(C)C(=CC(=O)[C@@H]6[C@@]7(C)CC[C@H](O)C(C)(C)[C@@H]7CC[C@]65C)[C@@H]4C3)c2c1
- GI50 [1]: > 100 µM
- remaining at 168 h [2]: 94%
- GI50 [3]: 57 µM
- GI50 [4]: 43 µM
- Activity [14]: Active
- inhibition [15]: Active
- GI50 [6]: 75 µM
- GI50 [7]: 31 µM
- GI50 [8]: 40 µM
- GI50 [9]: > 100 µM
- GI50 [12]: 38 µM
- Activity [16]: Active
- inhibition [17]: Active

Compound: COc1ccc(CCNC(=O)[C@@]2(C)CC[C@]3(C)CC[C@]4(C)C(=CC(=O)[C@@H]5[C@@]6(C)CC[C@H](O)C(C)(C)[C@@H]6CC[C@]54C)[C@@H]3C2)cc1OC
- GI50 [1]: 91 µM
- remaining at 168 h [2]: 86%
- GI50 [3]: 59 µM
- GI50 [4]: 34 µM
- GI50 [6]: 43 µM
- GI50 [7]: 37 µM
- GI50 [8]: 52 µM
- GI50 [9]: > 100 µM
- GI50 [12]: 34 µM
- inhibition [18]: Active
- Activity [19]: Active
- Activity [20]: Active
- inhibition [21]: Active

Compound: CC1(C)[C@@H](O)CC[C@]2(C)[C@H]3C(=O)C=C4[C@@H]5C[C@@](C)(C(=O)NCCNC(=S)Nc6ccccc6)CC[C@]5(C)CC[C@@]4(C)[C@]3(C)CC[C@@H]12
- GI50 [1]: 25 µM
- remaining at 168 h [2]: 94%
- inhibition [22]: Active
- GI50 [3]: 8 µM
- GI50 [4]: 9 µM
- Activity [23]: Active
- inhibition [24]: Active
- GI50 [6]: 29 µM
- GI50 [7]: 34 µM
- GI50 [8]: 31 µM
- GI50 [9]: 38 µM
- GI50 [12]: 30 µM
- Activity [25]: Active

Compound: COc1ccc(CCNC(=O)[C@@]2(C)CC[C@]3(C)CC[C@]4(C)C(=CC(=O)[C@@H]5[C@@]6(C)CCC(=O)C(C)(C)[C@@H]6CC[C@]54C)[C@@H]3C2)cc1
- GI50 [1]: > 100 µM
- remaining at 168 h [2]: 93%
- GI50 [3]: 91 µM
- GI50 [4]: 52 µM
- GI50 [6]: 69 µM
- GI50 [7]: 49 µM
- inhibition [26]: Active
- GI50 [8]: > 100 µM
- Activity [27]: Active
- GI50 [9]: > 100 µM
- inhibition [28]: Active
- GI50 [12]: 56 µM
- Activity [29]: Active

Source: ChEMBL document CHEMBL1833790, “N-(2-{3-[3,5-bis(trifluoromethyl)phenyl]ureido}ethyl)-glycyrrhetinamide (6b): a novel anticancer glycyrrhetinic acid derivative that targets the proteasome and displays anti-kinase activity” (J Med Chem, 2011)
